Reference: ChEMBL document CHEMBL3085768, “Structure-guided design of potent diazobenzene inhibitors for the BET bromodomains” (J Med Chem, 2013)

Columns and labels:
[1] = biological target: T1, Bromodomain-containing protein 4 (Homo sapiens, UniProt O60885); experiment: Displacement of fluorescein-labeled MS574 from recombinant human BRD4 BrD2 after 1 hr by fluorescence anisotropy assay
How it was run: (§1)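 Competition fluorescence anisotropy with His-tag-removed recombinant bromodomain (Ni-IDA purified, thrombin cleaved) at 0.25–1 µM, chosen so that 50–80% of probe is bound. FITC-labeled probe at 80 nM (≤2Kd), unlabeled ligand titrated, in PBS pH 7.4, read after 1 h at 25 °C. IC50 from curve fit, converted to Ki with the Nikolovska-Coleska correction to Cheng-Prusoff (one-site competitive). The resolvable Ki is limited by the probe Kd.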

[2] = biological target: T2, Bromodomain-containing protein 3 (Homo sapiens, UniProt Q15059); experiment: Displacement of fluorescein-labeled MS574 from recombinant human BRD3 BrD1 after 1 hr by fluorescence anisotropy assay; how it was run: as §1
T2 sequence (Q15059 whole entry): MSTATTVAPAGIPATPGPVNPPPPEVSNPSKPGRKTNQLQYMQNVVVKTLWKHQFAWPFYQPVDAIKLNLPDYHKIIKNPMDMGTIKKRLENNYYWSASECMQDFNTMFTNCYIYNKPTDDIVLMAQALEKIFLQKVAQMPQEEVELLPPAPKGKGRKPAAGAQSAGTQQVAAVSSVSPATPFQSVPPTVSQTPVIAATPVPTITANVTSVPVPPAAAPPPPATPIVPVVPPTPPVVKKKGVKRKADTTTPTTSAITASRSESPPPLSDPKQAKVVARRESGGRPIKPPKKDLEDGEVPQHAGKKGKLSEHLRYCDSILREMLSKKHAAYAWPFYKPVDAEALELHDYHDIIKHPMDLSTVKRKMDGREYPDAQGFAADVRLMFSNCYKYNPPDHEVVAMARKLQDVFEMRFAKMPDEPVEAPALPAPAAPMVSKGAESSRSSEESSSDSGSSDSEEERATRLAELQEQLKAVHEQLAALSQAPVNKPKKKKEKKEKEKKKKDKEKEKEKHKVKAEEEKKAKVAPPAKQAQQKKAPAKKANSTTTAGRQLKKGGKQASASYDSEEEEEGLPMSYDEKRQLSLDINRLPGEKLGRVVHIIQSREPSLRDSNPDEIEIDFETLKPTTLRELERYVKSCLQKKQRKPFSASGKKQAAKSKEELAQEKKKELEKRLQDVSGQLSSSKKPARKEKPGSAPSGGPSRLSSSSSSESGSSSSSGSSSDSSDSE

[3] = biological target: T1, Bromodomain-containing protein 4; experiment: Displacement of fluorescein-labeled MS574 from recombinant human BRD4 BrD1 after 1 hr by fluorescence anisotropy assay; how it was run: as §1
[4] = biological target: T3, Bromodomain-containing protein 7 (Homo sapiens, UniProt Q9NPI1); experiment: Displacement of fluorescein-labeled MS226 from recombinant human BRD7 after 1 hr by fluorescence anisotropy assay; how it was run: as §1
T3 sequence (Q9NPI1 whole entry): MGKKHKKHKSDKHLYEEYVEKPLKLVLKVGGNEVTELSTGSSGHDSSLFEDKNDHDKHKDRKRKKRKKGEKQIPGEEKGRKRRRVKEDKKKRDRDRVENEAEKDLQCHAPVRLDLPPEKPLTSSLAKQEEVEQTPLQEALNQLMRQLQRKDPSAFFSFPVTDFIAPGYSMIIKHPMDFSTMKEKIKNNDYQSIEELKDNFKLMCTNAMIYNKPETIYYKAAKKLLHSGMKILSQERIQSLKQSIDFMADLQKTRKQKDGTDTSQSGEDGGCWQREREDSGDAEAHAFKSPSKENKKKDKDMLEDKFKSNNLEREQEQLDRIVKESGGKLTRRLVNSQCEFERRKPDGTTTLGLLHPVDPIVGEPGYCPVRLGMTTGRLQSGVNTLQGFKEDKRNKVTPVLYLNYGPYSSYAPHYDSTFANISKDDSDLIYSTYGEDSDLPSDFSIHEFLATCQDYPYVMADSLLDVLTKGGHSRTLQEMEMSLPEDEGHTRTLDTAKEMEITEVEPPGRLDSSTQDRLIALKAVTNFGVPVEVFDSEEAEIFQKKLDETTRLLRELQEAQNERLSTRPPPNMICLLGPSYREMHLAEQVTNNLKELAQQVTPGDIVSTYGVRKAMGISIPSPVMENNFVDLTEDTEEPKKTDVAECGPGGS

[5] = biological target: T4, Bromodomain-containing protein 4 (Mus musculus, UniProt Q9ESU6); experiment: (§2) Inhibition of BRD4 in LPS-stimulated mouse RAW264.7 cells assessed as inhibition of NF-kappaB-mediated IL-6 expression preincubated for 30 mins followed by LPS stimulation measured after 24 hrs by ELISA; type: cell-based
How it was run: (§3)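 RAW264.7 cells grown in DMEM/10% FBS at 37 °C, 5% CO2, plated at 3 × 10^5 cells/mL, pretreated with inhibitor for 30 min. Medium was then replaced with LPS (1 µg/mL) plus inhibitor for 24 h. Compounds were diluted from DMSO to 0.28–50000 nM, final DMSO 0.05% (v/v). Supernatant IL-6 was measured by mouse ELISA read at 570 nm.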

[6] = biological target: Bromodomain-containing protein 4 (Mus musculus) (UniProt Q9ESU6); experiment: as §2; type: cell-based; how it was run: as §3
[7] = biological target: CREB-binding protein (Homo sapiens, UniProt Q92793); experiment: Displacement of fluorescein-labeled MS226 from recombinant human CBP bromodomain after 1 hr by fluorescence anisotropy assay; how it was run: as §1
[8] = biological target: Histone acetyltransferase KAT2B (Homo sapiens, UniProt Q92831); experiment: Displacement of fluorescein-labeled MS239 from recombinant human PCAF after 1 hr by fluorescence anisotropy assay; how it was run: as §1
Sequence of Histone acetyltransferase KAT2B (Q92831 whole entry): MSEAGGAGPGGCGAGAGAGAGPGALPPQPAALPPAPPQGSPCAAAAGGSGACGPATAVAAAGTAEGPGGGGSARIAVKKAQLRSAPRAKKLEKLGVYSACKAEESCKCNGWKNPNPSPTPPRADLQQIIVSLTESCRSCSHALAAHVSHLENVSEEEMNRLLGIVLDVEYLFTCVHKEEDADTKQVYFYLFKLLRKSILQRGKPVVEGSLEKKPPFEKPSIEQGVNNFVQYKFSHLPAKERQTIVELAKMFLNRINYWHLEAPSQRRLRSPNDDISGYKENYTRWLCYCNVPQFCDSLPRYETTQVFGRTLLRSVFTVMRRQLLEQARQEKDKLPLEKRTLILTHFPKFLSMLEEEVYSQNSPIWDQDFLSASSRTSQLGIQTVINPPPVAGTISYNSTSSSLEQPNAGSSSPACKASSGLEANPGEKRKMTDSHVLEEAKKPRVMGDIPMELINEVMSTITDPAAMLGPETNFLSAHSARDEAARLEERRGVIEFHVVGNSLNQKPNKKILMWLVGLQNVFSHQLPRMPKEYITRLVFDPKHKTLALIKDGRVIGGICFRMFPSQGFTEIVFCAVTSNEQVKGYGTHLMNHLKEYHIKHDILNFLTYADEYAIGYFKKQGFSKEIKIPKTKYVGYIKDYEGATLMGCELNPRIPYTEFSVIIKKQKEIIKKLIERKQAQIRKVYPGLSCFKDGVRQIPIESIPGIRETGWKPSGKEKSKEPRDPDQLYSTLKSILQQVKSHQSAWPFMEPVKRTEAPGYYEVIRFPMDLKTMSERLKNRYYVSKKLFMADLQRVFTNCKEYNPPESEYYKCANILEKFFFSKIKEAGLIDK

[9] = biological target: SWI/SNF-related matrix-associated actin-dependent regulator of chromatin subfamily A member 4 (Homo sapiens, UniProt P51532); experiment: Displacement of fluorescein-labeled MS239 from recombinant human SMARCA4 bromodomain after 1 hr by fluorescence anisotropy assay; how it was run: as §1
Sequence of SWI/SNF-related matrix-associated actin-dependent regulator of chromatin subfamily A member 4 (P51532 whole entry): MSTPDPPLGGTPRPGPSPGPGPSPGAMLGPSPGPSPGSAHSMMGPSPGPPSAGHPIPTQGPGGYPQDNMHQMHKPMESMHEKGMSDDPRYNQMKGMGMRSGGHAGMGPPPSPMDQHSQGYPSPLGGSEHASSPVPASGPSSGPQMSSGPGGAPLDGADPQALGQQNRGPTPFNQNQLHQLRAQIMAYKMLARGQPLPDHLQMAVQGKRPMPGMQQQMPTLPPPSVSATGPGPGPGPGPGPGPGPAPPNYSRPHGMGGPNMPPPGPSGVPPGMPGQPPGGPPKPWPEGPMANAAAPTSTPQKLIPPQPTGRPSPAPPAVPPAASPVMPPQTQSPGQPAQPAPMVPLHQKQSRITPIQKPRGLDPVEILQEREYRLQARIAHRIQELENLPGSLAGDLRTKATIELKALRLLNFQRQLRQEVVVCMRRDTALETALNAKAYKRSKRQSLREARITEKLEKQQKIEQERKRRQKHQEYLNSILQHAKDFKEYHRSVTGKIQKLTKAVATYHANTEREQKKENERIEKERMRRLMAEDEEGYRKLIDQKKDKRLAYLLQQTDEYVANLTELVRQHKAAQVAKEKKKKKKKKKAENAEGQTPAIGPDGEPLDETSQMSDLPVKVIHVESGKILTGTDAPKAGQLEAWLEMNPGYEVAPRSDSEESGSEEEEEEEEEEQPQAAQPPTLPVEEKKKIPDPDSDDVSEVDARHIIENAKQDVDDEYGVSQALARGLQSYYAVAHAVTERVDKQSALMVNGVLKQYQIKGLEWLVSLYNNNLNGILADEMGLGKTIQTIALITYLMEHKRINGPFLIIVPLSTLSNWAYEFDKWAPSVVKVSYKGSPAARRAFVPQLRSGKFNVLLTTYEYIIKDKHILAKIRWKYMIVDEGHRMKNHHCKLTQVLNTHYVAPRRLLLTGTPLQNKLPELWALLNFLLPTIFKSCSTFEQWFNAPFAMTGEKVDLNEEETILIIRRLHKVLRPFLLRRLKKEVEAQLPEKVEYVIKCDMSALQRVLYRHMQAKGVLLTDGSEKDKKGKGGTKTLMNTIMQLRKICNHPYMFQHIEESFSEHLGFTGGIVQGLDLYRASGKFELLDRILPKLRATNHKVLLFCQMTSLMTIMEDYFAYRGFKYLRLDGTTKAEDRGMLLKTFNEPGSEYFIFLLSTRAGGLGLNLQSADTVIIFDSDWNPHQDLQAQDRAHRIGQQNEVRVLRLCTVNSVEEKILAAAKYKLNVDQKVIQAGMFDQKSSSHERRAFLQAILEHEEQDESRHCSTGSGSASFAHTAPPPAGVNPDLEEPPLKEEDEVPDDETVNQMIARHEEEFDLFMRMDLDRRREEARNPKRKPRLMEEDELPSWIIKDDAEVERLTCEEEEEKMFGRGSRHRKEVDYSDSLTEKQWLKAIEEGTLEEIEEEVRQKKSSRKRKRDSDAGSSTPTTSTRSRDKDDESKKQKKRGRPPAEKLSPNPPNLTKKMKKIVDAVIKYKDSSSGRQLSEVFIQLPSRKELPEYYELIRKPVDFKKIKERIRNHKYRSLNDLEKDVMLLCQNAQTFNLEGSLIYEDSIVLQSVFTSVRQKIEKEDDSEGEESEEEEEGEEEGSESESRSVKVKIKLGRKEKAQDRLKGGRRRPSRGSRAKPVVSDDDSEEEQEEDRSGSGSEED

[10] = biological target: T4, Bromodomain-containing protein 4; experiment: (§4) Inhibition of BRD4 in LPS-stimulated mouse RAW264.7 cells assessed as inhibition of NF-kappaB-mediated nitric oxide production preincubated for 30 mins followed by LPS stimulation measured after 24 hrs by spectrophotometric analysis; type: cell-based
How it was run: (§5)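 RAW264.7 cells in DMEM/10% FBS, plated at 3 × 10^5 cells/mL, pretreated with inhibitor 30 min, then LPS (1 µg/mL) plus inhibitor for 24 h. Inhibitor concentrations 0.28–50000 nM from DMSO stock, final DMSO 0.05% (v/v). Nitrite in the supernatant was measured spectrophotometrically at 520 nm.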

[11] = biological target: Bromodomain-containing protein 4 (Mus musculus) (UniProt Q9ESU6); experiment: as §4; type: cell-based; how it was run: as §5
[12] = tested on: RAW264.7; experiment: Cytotoxicity against mouse RAW264.7 cells assessed as cell viability up to 100 uM after 24 hrs by MTT assay; type: cell-based; details: raw264.7, 24 h
How it was run: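 RAW264.7 macrophages seeded at 1 × 10^4 cells/well, settled 18 h at 37 °C, then exposed to inhibitors up to 100 µM for 24 h. Compounds were predissolved in DMSO and diluted in medium, final DMSO 0.05% (v/v). MTT (4 mg/ml) was added for 4 h at 37 °C, formazan solubilized in DMSO, and absorbance read at 570/630 nm.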

[13] = biological target: Nucleosome-remodeling factor subunit BPTF (Homo sapiens, UniProt Q12830); experiment: Displacement of fluorescein-labeled MS239 from recombinant human BPTF after 1 hr by fluorescence anisotropy assay; how it was run: as §1
[14] = biological target: T2, Bromodomain-containing protein 3; experiment: Displacement of fluorescein-labeled MS574 from recombinant human BRD3 BrD2 after 1 hr by fluorescence anisotropy assay; how it was run: as §1

Structure (SMILES): Cc1cc(/N=N/c2ccc(S(=O)(=O)Nc3ccccn3)cc2)c(N)c(C)c1O
- Ki [1]: 440 nM
- Ki [2]: 290 nM
- Ki ([3]; read-out: Ki): 150 nM
- Ki ([3]; read-out: pKi (converted)): 151 nM
- Ki [4]: < 1430 nM
- IC50 [5]: 23200 nM
- inhibition [6]: Dose-dependent effect
- Ki [7]: 5120 nM
- Ki [8]: < 3340 nM
- Ki [9]: < 6560 nM
- IC50 [10]: 38100 nM
- inhibition [11]: Dose-dependent effect
- Activity [12]: Non-toxic
- Ki [13]: < 1700 nM
- Ki [14]: 220 nM
